Experimental findings from ChEMBL document CHEMBL3603808, “Discovery and structure of a new inhibitor scaffold of the autophagy initiating kinase ULK1” (Bioorg Med Chem, 2015) are described below.

Molecules are shown by their SMILES. pIC50: −log10 of the molar value.

Experiment [1] deals with T1, Serine/threonine-protein kinase ULK2 (Homo sapiens, UniProt Q8IYT8).
T1 sequence (Q8IYT8 whole entry): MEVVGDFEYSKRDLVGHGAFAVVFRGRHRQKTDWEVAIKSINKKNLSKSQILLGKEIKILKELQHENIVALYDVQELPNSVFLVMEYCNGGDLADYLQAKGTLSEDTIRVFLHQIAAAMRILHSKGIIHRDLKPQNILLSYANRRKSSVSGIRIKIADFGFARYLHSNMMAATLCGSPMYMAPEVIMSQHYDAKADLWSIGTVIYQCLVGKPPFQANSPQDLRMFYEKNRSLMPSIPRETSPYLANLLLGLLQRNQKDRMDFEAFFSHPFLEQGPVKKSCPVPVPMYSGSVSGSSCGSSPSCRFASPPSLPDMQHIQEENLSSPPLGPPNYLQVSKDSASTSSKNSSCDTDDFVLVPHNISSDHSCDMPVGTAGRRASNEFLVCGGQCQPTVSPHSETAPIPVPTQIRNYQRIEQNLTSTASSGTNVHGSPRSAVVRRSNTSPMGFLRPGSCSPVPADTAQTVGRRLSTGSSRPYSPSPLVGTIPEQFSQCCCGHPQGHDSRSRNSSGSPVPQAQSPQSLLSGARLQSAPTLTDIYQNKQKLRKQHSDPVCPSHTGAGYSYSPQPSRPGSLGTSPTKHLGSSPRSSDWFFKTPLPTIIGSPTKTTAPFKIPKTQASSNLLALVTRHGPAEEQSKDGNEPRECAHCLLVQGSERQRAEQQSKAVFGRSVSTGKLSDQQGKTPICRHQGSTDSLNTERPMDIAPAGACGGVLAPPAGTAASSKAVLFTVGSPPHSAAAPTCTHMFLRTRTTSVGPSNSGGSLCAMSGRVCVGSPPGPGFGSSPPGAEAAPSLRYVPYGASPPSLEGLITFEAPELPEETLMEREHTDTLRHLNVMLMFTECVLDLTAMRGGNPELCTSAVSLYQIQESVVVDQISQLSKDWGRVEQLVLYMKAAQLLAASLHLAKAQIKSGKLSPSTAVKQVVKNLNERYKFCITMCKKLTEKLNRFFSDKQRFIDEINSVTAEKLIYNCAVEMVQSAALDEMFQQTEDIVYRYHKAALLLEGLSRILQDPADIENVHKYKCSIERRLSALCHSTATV
The experiment is described as follows: Inhibition of SUMO-tagged ULK2 (unknown origin) kinase domain expressed in KRX cells using [32P]-gamma-ATP and myelin basic protein substrate incubated for 7 mins. In kind it is single protein. In a few lines:
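Enzyme at 5 nM with 50 µM cold ATP, 0.05 µCi/µl 32P-γ-ATP and 20 µM myelin basic protein as substrate. Reactions were spotted onto nitrocellulose, washed three times in 1% phosphoric acid, dried and imaged by phosphorimager. IC50 from curve fitting; duplicate.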

Experiment [2] addresses Serine/threonine-protein kinase PAK 4 (Homo sapiens) (UniProt O96013). The experiment is described as follows: Inhibition of PAK4 (unknown origin) at 2 uM by radioactive filter-binding assay. In short, it runs like this: (§1)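 Panel profiling of one compound against 50 kinases, carried out in duplicate at the International Centre for Protein Kinase Profiling. Radioactive filter-binding format.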

In experiment [3] the target is MAP/microtubule affinity-regulating kinase 3 (Homo sapiens) (UniProt P27448). In words: Inhibition of MARK3 (unknown origin) at 2 uM by radioactive filter-binding assay. In a few lines: as §1
Experiment [4] addresses T2, 3-phosphoinositide-dependent protein kinase 1 (Homo sapiens, UniProt O15530).
T2 sequence (O15530 whole entry): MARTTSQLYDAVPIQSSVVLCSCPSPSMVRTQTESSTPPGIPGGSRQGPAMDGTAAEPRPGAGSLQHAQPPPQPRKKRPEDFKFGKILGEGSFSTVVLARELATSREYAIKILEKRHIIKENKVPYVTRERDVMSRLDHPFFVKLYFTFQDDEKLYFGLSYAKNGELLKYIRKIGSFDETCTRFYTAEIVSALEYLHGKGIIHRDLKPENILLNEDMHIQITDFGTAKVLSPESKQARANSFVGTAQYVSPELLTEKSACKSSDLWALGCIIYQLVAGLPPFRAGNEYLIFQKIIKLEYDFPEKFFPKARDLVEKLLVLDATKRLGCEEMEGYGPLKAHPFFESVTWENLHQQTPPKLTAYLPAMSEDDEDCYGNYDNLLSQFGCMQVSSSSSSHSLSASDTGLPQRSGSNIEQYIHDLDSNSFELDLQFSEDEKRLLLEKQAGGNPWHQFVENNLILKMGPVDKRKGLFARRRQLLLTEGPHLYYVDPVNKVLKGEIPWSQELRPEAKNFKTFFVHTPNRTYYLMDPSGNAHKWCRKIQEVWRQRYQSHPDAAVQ
The experiment is described as follows: Inhibition of recombinant PDK1 (unknown origin) using PDK1tide substrate incubated for 7 mins. In a few lines: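 Recombinant PDK1 at 5 nM with 50 µM synthetic PDK1tide in 50 mM HEPES pH 7.5, 10 mM MgCl2, 1 mg/ml BSA, 0.02% Triton-X and 50 µM DTT. Stopped after 7 min by spotting onto nitrocellulose, washed three times in 1% phosphoric acid and phosphorimaged. IC50 from curve fitting; duplicate.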

For experiment [5], the target named is Ribosomal protein S6 kinase alpha-1 (Homo sapiens) (UniProt Q15418). In words: Inhibition of RSK1 (unknown origin) at 2 uM by radioactive filter-binding assay. In short, it runs like this: as §1
In experiment [6] the target is Dual specificity mitogen-activated protein kinase kinase 1 (Homo sapiens) (UniProt Q02750). The experiment is described as follows: Inhibition of MKK1 (unknown origin) at 2 uM by radioactive filter-binding assay. In a few lines:
as §1

Experiment [7] has as its target Mitogen-activated protein kinase kinase kinase 7 (Homo sapiens) (UniProt O43318). The experiment is described as follows: Inhibition of TAK1 (unknown origin) at 2 uM by radioactive filter-binding assay. In short, it runs like this: as §1
Experiment [8] addresses Mitogen-activated protein kinase kinase kinase 11 (Homo sapiens) (UniProt Q16584). In words: Inhibition of MLK3 (unknown origin) at 2 uM by radioactive filter-binding assay. In short, it runs like this:
as §1

Experiment [9] addresses Receptor-interacting serine/threonine-protein kinase 2 (Homo sapiens) (UniProt O43353). The experiment is described as follows: Inhibition of RIPK2 (unknown origin) at 250 nM by radioactive filter-binding assay. In short, it runs like this:
as §1

Experiment [10] addresses Insulin-like growth factor 1 receptor (Homo sapiens) (UniProt P08069). In words: Inhibition of IGF1R (unknown origin) at 250 nM by radioactive filter-binding assay. In a few lines: as §1
Experiment [11] concerns the target Calcium/calmodulin-dependent protein kinase type 1 (Homo sapiens) (UniProt Q14012). In words: Inhibition of CAMK1 (unknown origin) at 250 nM by radioactive filter-binding assay. In a few lines: as §1
The target in experiment [12] is Serine/threonine-protein kinase 3 (Homo sapiens) (UniProt Q13188). In words: Inhibition of MST2 (unknown origin) at 250 nM by radioactive filter-binding assay. In a few lines: as §1
The species named for the next experiment is Homo sapiens. The experiment is described as follows: Inhibition of Aurora (unknown origin) at 250 nM by radioactive filter-binding assay. In a few lines: as §1
For experiment [13], the target named is Interleukin-1 receptor-associated kinase 4 (Homo sapiens) (UniProt Q9NWZ3). In words: Inhibition of IRAK4 (unknown origin) at 250 nM by radioactive filter-binding assay. In a few lines: as §1
Experiment [14] concerns the target Serine/threonine-protein kinase TBK1 (Homo sapiens) (UniProt Q9UHD2). In words: Inhibition of TBK1 (unknown origin) at 250 nM by radioactive filter-binding assay. In a few lines:
as §1

By pIC50 is commonly meant −log10 of the IC50, conventionally taken in molar units. A word on the inhibition: it is how much of the control response was suppressed.

Sequence of Ribosomal protein S6 kinase alpha-1 (Homo sapiens) (Q15418 whole entry): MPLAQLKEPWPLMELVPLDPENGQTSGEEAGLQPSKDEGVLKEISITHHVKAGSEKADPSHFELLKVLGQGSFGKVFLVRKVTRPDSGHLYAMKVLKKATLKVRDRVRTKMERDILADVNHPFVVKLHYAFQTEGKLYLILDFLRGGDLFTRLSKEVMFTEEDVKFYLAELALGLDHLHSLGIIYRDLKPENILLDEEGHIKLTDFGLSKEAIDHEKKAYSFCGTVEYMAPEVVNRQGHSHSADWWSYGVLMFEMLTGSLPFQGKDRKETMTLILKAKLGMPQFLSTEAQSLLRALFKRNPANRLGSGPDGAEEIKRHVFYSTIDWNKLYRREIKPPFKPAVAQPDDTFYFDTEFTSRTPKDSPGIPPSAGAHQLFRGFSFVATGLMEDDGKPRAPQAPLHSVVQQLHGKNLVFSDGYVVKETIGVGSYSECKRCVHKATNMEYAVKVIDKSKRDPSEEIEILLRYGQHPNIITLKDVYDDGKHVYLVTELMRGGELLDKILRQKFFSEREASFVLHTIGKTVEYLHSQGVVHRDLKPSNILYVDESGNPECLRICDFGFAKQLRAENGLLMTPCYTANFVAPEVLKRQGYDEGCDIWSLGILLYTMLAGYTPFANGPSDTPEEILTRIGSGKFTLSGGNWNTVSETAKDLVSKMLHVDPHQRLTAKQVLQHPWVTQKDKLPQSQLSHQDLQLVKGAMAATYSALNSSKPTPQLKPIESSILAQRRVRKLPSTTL
Sequence of Mitogen-activated protein kinase kinase kinase 11 (Homo sapiens) (Q16584 whole entry, looked up): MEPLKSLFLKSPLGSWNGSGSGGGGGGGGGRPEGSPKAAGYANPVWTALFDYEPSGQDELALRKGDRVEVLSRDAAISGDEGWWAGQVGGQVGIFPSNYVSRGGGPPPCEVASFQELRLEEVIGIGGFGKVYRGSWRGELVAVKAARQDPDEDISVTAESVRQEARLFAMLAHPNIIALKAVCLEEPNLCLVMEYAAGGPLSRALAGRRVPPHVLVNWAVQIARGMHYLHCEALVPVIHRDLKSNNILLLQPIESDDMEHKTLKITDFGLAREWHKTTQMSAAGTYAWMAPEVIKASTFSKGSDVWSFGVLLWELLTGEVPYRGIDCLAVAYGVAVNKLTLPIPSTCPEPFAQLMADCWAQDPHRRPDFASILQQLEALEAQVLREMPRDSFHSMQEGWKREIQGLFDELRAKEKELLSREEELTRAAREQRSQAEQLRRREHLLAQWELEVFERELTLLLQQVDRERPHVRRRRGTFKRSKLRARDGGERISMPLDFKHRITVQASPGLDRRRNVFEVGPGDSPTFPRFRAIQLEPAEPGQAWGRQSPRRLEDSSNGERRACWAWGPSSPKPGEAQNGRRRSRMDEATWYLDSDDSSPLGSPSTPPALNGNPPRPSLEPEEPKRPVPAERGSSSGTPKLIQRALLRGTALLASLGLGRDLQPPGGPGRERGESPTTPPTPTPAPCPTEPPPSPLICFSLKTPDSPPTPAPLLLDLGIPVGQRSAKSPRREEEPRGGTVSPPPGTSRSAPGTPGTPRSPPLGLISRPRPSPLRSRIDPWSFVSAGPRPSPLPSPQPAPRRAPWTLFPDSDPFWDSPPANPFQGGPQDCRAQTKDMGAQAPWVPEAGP
Sequence of Receptor-interacting serine/threonine-protein kinase 2 (Homo sapiens) (O43353 whole entry): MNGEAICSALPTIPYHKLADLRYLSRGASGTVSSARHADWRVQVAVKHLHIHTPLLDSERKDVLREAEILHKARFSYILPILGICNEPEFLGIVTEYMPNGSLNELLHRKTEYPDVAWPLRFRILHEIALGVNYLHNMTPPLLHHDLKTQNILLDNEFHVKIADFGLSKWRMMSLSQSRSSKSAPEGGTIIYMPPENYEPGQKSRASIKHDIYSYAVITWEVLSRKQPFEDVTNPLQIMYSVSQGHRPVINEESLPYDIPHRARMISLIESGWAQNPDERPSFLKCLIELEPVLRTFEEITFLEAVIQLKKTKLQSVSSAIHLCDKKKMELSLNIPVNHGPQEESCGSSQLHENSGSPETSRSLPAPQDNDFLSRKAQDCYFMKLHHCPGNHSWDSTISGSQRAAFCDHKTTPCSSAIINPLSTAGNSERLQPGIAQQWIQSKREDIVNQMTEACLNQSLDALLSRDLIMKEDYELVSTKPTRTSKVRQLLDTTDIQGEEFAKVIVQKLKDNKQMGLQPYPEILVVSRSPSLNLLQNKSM
Sequence of Dual specificity mitogen-activated protein kinase kinase 1 (Homo sapiens) (Q02750 whole entry): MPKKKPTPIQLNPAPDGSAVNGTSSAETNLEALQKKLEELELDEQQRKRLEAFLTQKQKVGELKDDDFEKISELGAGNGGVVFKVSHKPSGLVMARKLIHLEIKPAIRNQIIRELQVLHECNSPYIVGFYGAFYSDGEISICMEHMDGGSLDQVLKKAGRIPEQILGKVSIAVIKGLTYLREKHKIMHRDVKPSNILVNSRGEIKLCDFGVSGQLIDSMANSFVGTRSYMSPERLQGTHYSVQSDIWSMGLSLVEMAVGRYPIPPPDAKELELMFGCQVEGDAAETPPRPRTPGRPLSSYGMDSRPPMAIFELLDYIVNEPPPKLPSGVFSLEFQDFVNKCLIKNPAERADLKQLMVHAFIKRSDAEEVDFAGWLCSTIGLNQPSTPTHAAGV
Sequence of Mitogen-activated protein kinase kinase kinase 7 (Homo sapiens) (O43318 whole entry): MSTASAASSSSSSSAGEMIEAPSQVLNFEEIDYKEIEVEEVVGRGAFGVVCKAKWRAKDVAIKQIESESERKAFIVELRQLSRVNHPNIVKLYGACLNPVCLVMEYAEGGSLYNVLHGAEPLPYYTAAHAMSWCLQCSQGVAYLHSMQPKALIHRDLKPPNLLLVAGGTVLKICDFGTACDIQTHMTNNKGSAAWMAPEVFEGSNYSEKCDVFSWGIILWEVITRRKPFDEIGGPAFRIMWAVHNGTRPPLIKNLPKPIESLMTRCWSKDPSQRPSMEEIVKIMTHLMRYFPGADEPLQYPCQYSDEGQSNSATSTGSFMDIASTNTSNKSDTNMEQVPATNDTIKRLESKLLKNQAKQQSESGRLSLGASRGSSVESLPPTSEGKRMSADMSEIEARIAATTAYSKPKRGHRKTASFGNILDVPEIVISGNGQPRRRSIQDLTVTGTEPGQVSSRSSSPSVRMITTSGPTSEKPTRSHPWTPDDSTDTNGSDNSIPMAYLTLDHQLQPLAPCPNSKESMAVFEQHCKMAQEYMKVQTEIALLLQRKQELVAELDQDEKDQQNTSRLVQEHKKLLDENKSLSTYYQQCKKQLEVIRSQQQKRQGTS
Sequence of Insulin-like growth factor 1 receptor (Homo sapiens) (P08069 31-736 limits assumed): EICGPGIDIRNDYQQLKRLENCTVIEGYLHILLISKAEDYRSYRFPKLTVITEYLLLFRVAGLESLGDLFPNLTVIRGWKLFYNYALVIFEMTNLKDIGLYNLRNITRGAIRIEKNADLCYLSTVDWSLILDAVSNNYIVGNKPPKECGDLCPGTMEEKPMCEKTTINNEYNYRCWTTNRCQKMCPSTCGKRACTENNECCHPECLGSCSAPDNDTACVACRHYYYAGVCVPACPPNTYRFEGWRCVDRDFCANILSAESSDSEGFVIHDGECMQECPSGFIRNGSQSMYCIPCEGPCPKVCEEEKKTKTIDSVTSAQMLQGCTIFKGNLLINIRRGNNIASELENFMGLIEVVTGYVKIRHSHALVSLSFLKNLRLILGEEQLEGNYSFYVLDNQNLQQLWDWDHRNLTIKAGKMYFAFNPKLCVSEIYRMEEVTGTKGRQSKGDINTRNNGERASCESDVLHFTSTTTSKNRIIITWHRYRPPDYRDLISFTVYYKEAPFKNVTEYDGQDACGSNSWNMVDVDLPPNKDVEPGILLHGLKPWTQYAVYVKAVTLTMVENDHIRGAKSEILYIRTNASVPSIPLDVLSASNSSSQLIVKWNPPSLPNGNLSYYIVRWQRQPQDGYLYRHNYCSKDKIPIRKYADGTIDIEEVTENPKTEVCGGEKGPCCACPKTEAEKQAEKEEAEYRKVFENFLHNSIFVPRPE
Sequence of Insulin-like growth factor 1 receptor (Homo sapiens) (P08069 741-1367 limits assumed): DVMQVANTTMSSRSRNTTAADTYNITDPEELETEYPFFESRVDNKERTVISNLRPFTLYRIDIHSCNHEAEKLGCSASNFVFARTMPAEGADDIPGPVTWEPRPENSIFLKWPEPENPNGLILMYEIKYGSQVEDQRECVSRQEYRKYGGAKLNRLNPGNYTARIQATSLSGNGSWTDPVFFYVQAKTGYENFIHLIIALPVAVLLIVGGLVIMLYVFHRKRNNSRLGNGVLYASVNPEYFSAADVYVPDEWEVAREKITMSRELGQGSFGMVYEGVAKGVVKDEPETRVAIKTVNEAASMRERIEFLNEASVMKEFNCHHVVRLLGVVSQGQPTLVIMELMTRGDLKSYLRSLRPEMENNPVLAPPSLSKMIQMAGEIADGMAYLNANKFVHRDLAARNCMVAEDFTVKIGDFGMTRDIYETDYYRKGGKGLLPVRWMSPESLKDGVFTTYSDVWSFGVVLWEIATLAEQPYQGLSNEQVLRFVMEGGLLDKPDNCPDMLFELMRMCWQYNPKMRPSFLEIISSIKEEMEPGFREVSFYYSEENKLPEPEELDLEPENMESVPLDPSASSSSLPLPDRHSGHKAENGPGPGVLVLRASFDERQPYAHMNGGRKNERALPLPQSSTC
Sequence of Interleukin-1 receptor-associated kinase 4 (Homo sapiens) (Q9NWZ3 whole entry): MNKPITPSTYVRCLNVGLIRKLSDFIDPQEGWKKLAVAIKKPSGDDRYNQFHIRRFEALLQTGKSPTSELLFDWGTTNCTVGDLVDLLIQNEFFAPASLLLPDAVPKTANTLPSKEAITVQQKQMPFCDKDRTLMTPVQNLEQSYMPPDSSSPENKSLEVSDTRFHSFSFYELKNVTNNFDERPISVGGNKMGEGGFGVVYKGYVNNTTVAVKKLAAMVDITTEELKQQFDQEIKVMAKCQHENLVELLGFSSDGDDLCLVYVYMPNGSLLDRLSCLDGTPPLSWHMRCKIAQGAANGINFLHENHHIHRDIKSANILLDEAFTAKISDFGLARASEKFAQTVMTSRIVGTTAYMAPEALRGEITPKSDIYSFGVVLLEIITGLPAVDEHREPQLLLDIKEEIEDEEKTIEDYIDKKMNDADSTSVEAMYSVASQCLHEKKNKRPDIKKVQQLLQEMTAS

With `NCCCNc1nc(Nc2cccc(NC(=O)N3CCCC3)c2)ncc1I`, the figures for the pIC50 in experiment [1] and in experiment [4] were 6.44 and 6.15, respectively. The inhibition in [2], in experiment [3], in experiment [5], in experiment [6], in experiment [7] and in [8] was greater than 80% in each case.
With `c1ccc2c(Nc3cc(C4CCC4)[nH]n3)nc(Nc3ccc4[nH]cnc4c3)nc2c1`, the inhibition (in experiment [9]; in experiment [10]; in [11]; in experiment [12]; in the experiment listed under Homo sapiens; in [13]) was greater than 80% each time. The inhibition in [14] is greater than 80%. Besides, the figures for the pIC50 in [1] and in experiment [4] were 7.89 and 6.38, respectively.
